We go through twelve compounds from ChEMBL document CHEMBL1142008, “Discovery and investigation of a novel class of thiophene-derived antagonists of the human glucagon receptor” (Bioorg Med Chem Lett, 2005).

The nature of data set [1]: Steady state volume distribution measured in mouse after peroral administration of 2 mg/kg. Type of data set: ADME, organism-based. The arrangement: dose 2 mg/kg, route oral. The conditions noted are these: in vivo, po. An outline of the steps:
(§1)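 Mouse PK, n = 3 mice per route. Dosed both IV and PO: 1.0 mg/kg IV / 2.0 mg/kg PO for one compound, 5.0 mg/kg IV / 10.0 mg/kg PO for others. Plasma clearance, Vdss, t1/2, Cmax, dose-normalized oral AUC and F% derived.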

Data set [2] can be described thus: Steady state volume distribution measured in mouse after intravenous administration of 1 mg/kg. The conditions noted are these: in vivo, read-out: Vdss. Set-up: dose 1 mg/kg, route intravenous. Type of data set: ADME, organism-based. An outline of the steps: as §1
Data set [3] in a line: Plasma clearance measured in mouse after intravenous administration of 1 mg/kg; n = 3. Format: ADME, organism-based. The arrangement: dose 1 mg/kg, route intravenous. The settings on record: in vivo. An outline of the steps: as §1
The nature of data set [4]: Maximum plasma concentration measured in mouse after peroral administration of 2 mg/kg. The settings on record: po. Format: ADME, organism-based. Set-up: dose 2 mg/kg, route oral. Put shortly:
as §1

Data set [5] has as its target T1, Glucagon receptor (Homo sapiens, UniProt P47871). In words: Inhibition of glucagon induced cAMP accumulation in human glucagon receptor transfected CHO cells. Type of data set: functional, cell-based. Put shortly: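 Functional antagonism in CHO cells transfected with human glucagon receptor. Read-out is inhibition of glucagon-induced cAMP accumulation. Mean of at least two experiments, SD <50% of mean.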

Data set [6] is described as follows: Plasma clearance measured in mouse after peroral administration of 2 mg/kg; n = 3. Type of data set: ADME, organism-based. Set-up: dose 2 mg/kg, route oral. The settings on record: in vivo, po. An outline of the steps:
as §1

Data set [7] in a line: Oral bioavailability in mouse (dose 2 mg/kg). The conditions noted are these: in vivo. Type of data set: ADME, organism-based. An outline of the steps: as §1
The nature of data set [8]: Bioavailability in mouse (dose 1 mg/kg i.v.). The conditions noted are these: in vivo, iv. Format: ADME, organism-based. An outline of the steps:
as §1

The nature of data set [9]: Maximum plasma concentration measured in mouse after intravenous administration of 1 mg/kg. Type of data set: ADME, organism-based. Set-up: dose 1 mg/kg, route intravenous. An outline of the steps:
as §1

Data set [10] addresses T1, Glucagon receptor. In words: Inhibitory concentration towards binding of [125I]glucagon to the human glucagon receptor expressed in CHO cells. Type of data set: cell-based.
A short description of data set [11]: Half life measured in mouse after peroral administration of 2 mg/kg. Format: ADME, organism-based. The arrangement: dose 2 mg/kg, route oral. The conditions noted are these: in vivo, po. Put shortly:
as §1

Data set [12] in a line: Half life measured in mouse after intravenous administration of 1 mg/kg. Type of data set: ADME, organism-based. Set-up: dose 1 mg/kg, route intravenous. The conditions noted are these: in vivo. Put shortly:
as §1

In data set [13] the target is T1, Glucagon receptor. In words: Percent inhibition of glucagon induced cAMP accumulation in human glucagon receptor transfected CHO cells at a compound concentration of 10 uM. Type of data set: functional, cell-based. Put shortly: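 Functional antagonism in CHO cells transfected with human glucagon receptor. Read-out is inhibition of glucagon-induced cAMP accumulation. Reported as IC50, or as percent inhibition at 10 µM compound. Mean of at least two experiments, SD <50% of mean.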
On the technique in general: cAMP levels reflect the balance of adenylyl cyclase and phosphodiesterase activity.

A short description of data set [14]: Maximum plasma concentration measured in mouse after oral administration of 2 mg/kg.

T1 sequence (P47871 whole entry): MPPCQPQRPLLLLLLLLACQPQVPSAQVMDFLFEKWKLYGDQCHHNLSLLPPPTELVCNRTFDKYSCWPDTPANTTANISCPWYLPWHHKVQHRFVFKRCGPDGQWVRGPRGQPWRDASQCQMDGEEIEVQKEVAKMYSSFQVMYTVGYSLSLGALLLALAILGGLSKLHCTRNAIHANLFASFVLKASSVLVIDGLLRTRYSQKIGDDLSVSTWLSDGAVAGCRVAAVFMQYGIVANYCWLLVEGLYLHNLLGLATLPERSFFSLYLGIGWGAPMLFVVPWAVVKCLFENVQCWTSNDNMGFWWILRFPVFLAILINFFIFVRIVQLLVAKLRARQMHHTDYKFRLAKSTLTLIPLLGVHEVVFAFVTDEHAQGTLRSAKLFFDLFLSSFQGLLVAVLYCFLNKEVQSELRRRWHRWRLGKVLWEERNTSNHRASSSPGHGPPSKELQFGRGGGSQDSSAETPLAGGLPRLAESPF

Regarding `CCC(CC)C(=O)Nc1sc(-c2nc(CC(C)C)no2)c(C)c1C#N`, the Vdss in [1] is 16 L/kg. Further, the Vd in [2] is 16 L/kg. Besides, the Clp in [3] and in data set [6] was 84 mL/min/kg each time. Moreover, the Cmax in data set [4] and in data set [9] was 800 nM in each case. In addition, the IC50 – broadly, the concentration that inhibits the measured activity by half – in [5] is 185 nM; in data set [10] it was 368 nM. The bioavailability in data set [7] and in data set [8] was 39% in each case. For the same compound, the half-life in data set [11] and in [12] was 2.7 h each time.
In turn, `CCC(CC)C(=O)Nc1sc(-c2nnc(CC(C)C)o2)c(C)c1C#N` displayed an IC50 in [10] of 3210 nM.
For `CCC(CC)C(=O)Nc1sc2c(c1C#N)CCC(N(C)Cc1ccccc1)C2` (stereo unspecified), the IC50 in data set [10] was determined as 3820 nM.
`CCC(CC)C(=O)Nc1sc2c(c1C(N)=O)CCC(C(C)(C)CC)C2` (stereo unspecified) displayed an IC50 in data set [10] of 870 nM. In [13], the inhibition (as a rule, the drop in the measured response relative to a control, in per cent) was found to be 38%.
For the compound `CCC(CC)C(=O)Nc1sc2c(c1C#N)CCC(C(C)(C)CC)C2` (stereo unspecified), the IC50 amounted to 129 nM in data set [5] and 181 nM in data set [10].
`CCC(C)(C)C1CCc2c(sc(NC(=O)c3ccc(Br)cc3)c2C#N)C1` (stereo unspecified) displayed an IC50 in data set [10] of over 20000 nM.
`CCC(CC)C(=O)Nc1sc2c(c1C#N)CCC(N(C)Cc1ccc(Cl)cc1Cl)C2` (stereo unspecified) registered a Vdss in data set [1] of 3.4 L/kg. Further, the Vd in data set [2] was 3.4 L/kg. The Clp in [3] and in data set [6] was 50 mL/min/kg each time. The Cmax in [4] and in data set [14] was 80 nM each time. Also, the IC50 was 63 nM in data set [5] and 92 nM in data set [10]. Also, the bioavailability in [7] and in [8] was 9.2% each time. Also, the half-life in [11] and in data set [12] was 1.9 h in each case.
On to `CCC(CC)C(=O)Nc1sc(-c2nc(Cc3ccc(Cl)cc3Cl)no2)c(C)c1C#N`, for which the Vdss in data set [1] is 8.7 L/kg. For the same compound, the Vd in data set [2] worked out at 8.7 L/kg. Also, the Clp in data set [3] and in [6] was 23 mL/min/kg throughout. Besides, the Cmax in data set [4] and in [9] was 800 nM throughout. The IC50 in data set [5] amounted to 34 nM; in data set [10] it was 89 nM. For the same compound, the bioavailability in data set [7] and in [8] was 36% in each case. In addition, the half-life in [11] and in data set [12] was 5.1 h throughout.
With `CCC(CC)C(=O)Nc1sc2c(c1C#N)CCC(N(C)C1CCCc3ccccc31)C2` (single isomer, unassigned; form 2), the IC50 in [5] turned out to be 59 nM; in data set [10], 118 nM.
The corresponding values for `CCC(CC)C(=O)Nc1sc(C(=O)N(Cc2ccc(Cl)cc2Cl)C(C)C)c(C)c1C#N` are 41 nM and 153 nM.
The corresponding values for `CCC(CC)C(=O)Nc1sc2c(c1C#N)CCC(N(C)C1CCCc3ccccc31)C2` (single isomer, unassigned; form 1) are 158 nM and 139 nM.
With `CCC(CC)C(=O)Nc1sc2c(c1C#N)CCC(N(Cc1ccc(Cl)cc1Cl)C(C)C)C2` (stereo unspecified), the 50% inhibitory concentration (IC50) in [5] turned out to be 59 nM; in data set [10], 129 nM.
